Data from ChEMBL document CHEMBL1124702, “Synthesis and pharmacological evaluation of a series of dibenzo[a,d]cycloalkenimines as N-methyl-D-aspartate antagonists” (J Med Chem, 1990).

Assays:
Glutamate NMDA receptor = assay: Inhibition of N-methyl-D-aspartate glutamate receptor (NMDA receptor) from homogenized rat brain membrane, using [3H]-MK-801 as a radioligand
Method in brief: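 Male Sprague-Dawley rat (200-300 g) cortical membranes, washed and preincubated 20 min at 23 °C in 5 mM Tris-HCl pH 7.4. Duplicate aliquots (ca. 0.75 mg protein) incubated 60 min at 23 °C with displacer plus [3H]-(+)-10 added as 100 µL of 50 nM stock. Filter-bound radioactivity counted by liquid scintillation; Ki reported.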

[1] = biological target: T1, Glutamate NMDA receptor (Rattus norvegicus) (UniProt P35439+Q00959+Q00960+Q00961+Q62645+Q8VHN2+Q9R1M7); assay: Antagonistic activity against N-methyl-D-aspartate glutamate receptor from rat cortical slice; type: functional
Method in brief: (§1)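 Greased-gap recording of NMDA-induced population depolarizations in rat cortical slices. An NMDA concentration-response curve was run, then repeated with antagonist present. Apparent Kb = antagonist concentration/(CR-1), with CR taken at the midpoint of the control curve. If the curve flattened, a lower antagonist concentration was tried. Failing that, the threshold concentration giving significant antagonism was used.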

Mus musculus [2] = assay: Inhibition of N-Methyl-D,L-aspartate induced convulsions in mice following 500 mg/kg i.p.; type: functional; conditions: ip, route intraperitoneal
Mus musculus [3] = assay: Tested for inhibition of convulsions induced by N-Methyl-D,L-aspartate (NMDLA), after sc administration of a dose of […] in mice; type: functional; conditions: route subcutaneous
Method in brief: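 Test drug given iv 15 min before the convulsant. NMDLA given at 500 mg/kg, sc or ip. Separately, NMDA given sc at 400 mg/kg. Anticonvulsant ED50 determined.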

[4] = biological target: T1, Glutamate NMDA receptor (Rattus norvegicus); assay: Antagonistic activity against N-methyl-D-aspartate glutamate receptor from rat cortical slice was determined (expt.2); type: functional; method in brief: as §1
[5] = biological target: T1, Glutamate NMDA receptor (Rattus norvegicus); assay: Antagonistic activity against N-methyl-D-aspartate glutamate receptor from rat cortical slice was determined (expt.1); type: functional; method in brief: as §1

Row | Compound | Ki (Glutamate NMDA receptor) [µM] | Kb [1] [µM] | further results
1 | CC12NC(Cc3ccccc31)c1cc(O)ccc12 (stereo in doubt; 106) [listing 1 of 2 here] | 0.049 |  | 
2 | CC12NC(Cc3ccccc31)c1ccc(Cl)cc12 (stereo in doubt; (-)-63) [listing 1 of 2 here] |  | 0.56 | 
3 | CC12NC(c3ccccc31)[C@H](O)c1ccccc12 (stereo not given in full) | 2.7 |  | 
4 | CC12NC(O)(Cc3ccccc31)c1ccccc12 (stereo not given) | 0.077 | 0.66 | 
5 | CC12NC(Cc3ccccc31)c1ccc(Br)cc12 (stereo not given) | 0.18 | 0.46 | 
6 | CCN1C2Cc3ccccc3C1c1ccccc12 (stereo not given) | 24 |  | 
7 | OCCN1C2Cc3ccccc3C1c1ccccc12 (stereo not given) | 71 |  | 
8 | OCC(O)[C@]12NC(Cc3ccccc31)c1ccccc12 (stereo not given in full) | 0.32 |  | 
9 | CC12NC(Cc3ccccc31)c1ccc(Cl)cc12 (single isomer, unassigned; (+)) [listing 1 of 2 here] | 0.006 |  | 
10 | OCC12NC(Cc3ccccc31)c1ccccc12 (stereo not given) | 0.35 |  | 
11 | CN1C2Cc3ccccc3C1c1ccccc1C2 | 57 |  | 
12 | CC12NC(Cc3cc(O)ccc31)c1ccccc12 (stereo not given) | 0.277 | 0.51 | 
13 | CC12NC(c3ccccc31)[C@@H](O)c1ccccc12 (stereo in doubt; 120) [listing 1 of 2 here] |  | 0.28 | 
14 | CN1C2(C)Cc3ccccc3C1(C)c1ccccc12 (stereo not given) | 0.71 |  | 
15 | CC12NC(c3ccccc31)[C@@H](O)c1ccccc12 (stereo in doubt; (+)120) [listing 1 of 2 here] |  | 0.25 | 
16 | CCOC(=O)CC12c3ccccc3CC(O)(c3ccccc31)N2O (stereo not given) | > 4500 |  | 
17 | COc1ccc2c(c1)C1(C)NC(C2)c2ccccc21 (stereo not given) | 0.046 |  | 
18 | NC(=O)CC12NC(Cl)(Cc3ccccc31)c1ccccc12 (stereo not given) | > 90 |  | 
19 | CC12NC(Cc3ccc(Br)cc31)c1ccccc12 (stereo in doubt; 88) [listing 1 of 2 here] | 0.08 |  | ED50 (Mus musculus [2]): 1.25 mg/kg; ED50 (Mus musculus [3]): 1.42 mg/kg
20 | CC12NC(Cc3ccc(Cl)cc31)c1ccccc12 (single isomer, unassigned; (-)) |  | 0.56 | 
21 | CC12NC(Cc3ccccc31)c1ccc(Cl)cc12 (stereo in doubt; 63) [listing 1 of 2 here] | 0.084 |  | 
22 | CN1C2Cc3ccccc3C1c1ccccc12 (stereo not given) | 12 |  | 
23 | c1ccc2c(c1)CC1Cc3ccccc3C2N1 | 5.1 |  | 
24 | COc1ccc2c(c1)C1(C)NC2Cc2ccccc21 (stereo in doubt; 83) [listing 1 of 2 here] | 0.036 |  | ED50 (Mus musculus [2]): 0.77 mg/kg

Row | Compound | Ki (Glutamate NMDA receptor) [µM] | Kb [1] [µM] | further results
25 | COc1ccc2c(c1)C1Cc3ccccc3C2(C)N1 (stereo not given) | 0.033 | 0.13 | 
26 | O[C@H]1c2ccccc2C2NC1c1ccccc12 (stereo not given in full) | 7.75 | 2.79 | 
27 | FCC12NC(Cc3ccccc31)c1ccccc12 (stereo not given) | 0.16 | 0.72 | ED50 (Mus musculus [2]): 2.55 mg/kg
28 | C[C@]12N[C@H](Cc3ccccc31)Cc1ccccc12 | 0.139 | 0.31 | 
29 | CC12NC(Cc3ccc(Br)cc31)c1ccccc12 (single isomer, unassigned; (-)) | 0.113 |  | 
30 | CC12NC(Cc3ccc(Br)cc31)c1ccccc12 (stereo in doubt; 88) [listing 2 of 2 here] |  | 0.9 | 
31 | NC(=O)CC12NC(O)(Cc3ccccc31)c1ccccc12 (stereo not given) | 6.4 |  | 
32 | OC12NC(Cc3ccccc31)Cc1ccccc12 | 57 |  | 
33 | CC12NC(Cc3ccc(-c4ccccc4)cc31)c1ccccc12 (stereo not given) | 0.032 | 0.26 | ED50 (Mus musculus [2]): 7.76 mg/kg
34 | c1ccc(SCC23NC(Cc4ccccc42)c2ccccc23)cc1 (stereo not given) | 73 |  | 
35 | CC12NC(Cc3ccc(I)cc31)c1ccccc12 (stereo not given) | 0.011 | 0.51 | 
36 | COc1ccc2c(c1)C1(C)NC2Cc2ccccc21 (stereo in doubt; (-)-83) | 0.102 |  | 
37 | CN1C2(C)Cc3ccccc3C1(C)c1ccccc1C2 | 8.7 |  | 
38 | COc1ccc2c(c1)CC1NC2(C)c2ccccc21 (stereo not given) | 0.61 |  | 
39 | c1ccc2c(c1)CC1NC2(C2SCCCS2)c2ccccc21 (stereo not given) | > 10 |  | 
40 | O=C(O)CC12NC(O)(Cc3ccccc31)c1ccccc12 (stereo not given) | 280 |  | 
41 | CC12NC(Cc3ccc(N)cc31)c1ccccc12 (stereo not given) | 0.027 |  | 
42 | CC12NC(F)(Cc3ccccc31)c1ccccc12 (stereo not given) | 0.93 |  | 
43 | CC12NC(Cc3ccc(CO)cc31)c1ccccc12 (stereo not given) | 0.137 | 0.27 | ED50 (Mus musculus [2]): 1.19 mg/kg
44 | CN1C2Cc3ccccc3C1(C)c1ccccc12 (stereo not given) | 0.61 |  | 
45 | CCC12NC(Cc3ccccc31)c1ccccc12 (stereo not given) | 0.045 | 0.59 | 
46 | ClCCC12NC(Cl)(Cc3ccccc31)c1ccccc12 (stereo not given) | 53 |  | 
47 | CCCC12NC(Cc3ccccc31)c1ccccc12 (stereo not given) | 8.6 |  | 
48 | OCCC12NC(O)(Cc3ccccc31)c1ccccc12 (stereo not given) | 0.074 | 2.1 | 

Row | Compound | Ki (Glutamate NMDA receptor) [µM] | Kb [1] [µM] | further results
49 | CCCCc1ccc2c(c1)C1(C)NC(C2)c2ccccc21 (stereo not given) | 1.25 |  | 
50 | CN1C2CCc3ccccc3C1(O)c1ccccc12 (stereo not given) | > 100 |  | 
51 | CC12NC(c3ccccc31)[C@@H](F)c1ccccc12 (stereo not given in full) | 0.011 | 0.23 | ED50 (Mus musculus [2]): 1.27 mg/kg
52 | CC12NC(Cc3ccccc31)c1cc(O)ccc12 (stereo in doubt; 106) [listing 2 of 2 here] |  | 0.24 | 
53 | O=C(O)CC12NC(Cl)(Cc3ccccc31)c1ccccc12 (stereo not given) | > 4500 |  | 
54 | CC12NC(Cc3ccc(F)cc31)c1ccc(F)cc12 (stereo not given) | 0.031 | 0.32 | 
55 | CC12NC(Cc3ccc(Br)cc31)c1ccccc12 (single isomer, unassigned; (+)) [listing 1 of 2 here] |  | 0.5 | 
56 | C=CC12NC(Cc3ccccc31)c1ccccc12 (stereo not given) | 0.087 | 0.32 | 
57 | CCOC(=O)CC12NC(O)(Cc3ccccc31)c1ccccc12 (stereo not given) | 3.6 |  | 
58 | CC12NC(Cc3ccccc31)c1cc(O)ccc12 (single isomer, unassigned; (-)) | 0.761 |  | 
59 | CC12NC(Cc3ccccc31)c1ccc(Cl)cc12 (stereo in doubt; 63) [listing 2 of 2 here] |  | 1.66 | 
60 | COc1ccc2c(c1)C1(C)NC2Cc2ccccc21 (single isomer, unassigned; (+)) | 0.025 |  | 
61 | OCCC12NC(Cl)(Cc3ccccc31)c1ccccc12 (stereo not given) | 0.28 |  | 
62 | CN1C2Cc3ccccc3C1(C)c1ccccc1C2 | 1.2 |  | 
63 | CC12NC(c3ccccc31)[C@@H](O)c1ccccc12 (stereo in doubt; 120) [listing 2 of 2 here] | 0.21 |  | 
64 | CC12NC(Cc3ccccc31)c1ccc(Cl)cc12 (stereo in doubt; (-)-63) [listing 2 of 2 here] | 0.3 |  | 
65 | CC12NC(Cc3ccc(F)cc31)c1ccccc12 (stereo not given) | 0.03 | 0.38 | 
66 | CC12NC(Cc3ccc(Br)cc31)c1ccccc12 (single isomer, unassigned; (+)) [listing 2 of 2 here] | 0.006 |  | 
67 | CC12NC(Cc3ccccc31)Cc1ccc(Cl)cc12 (stereo not given) | 0.11 | 0.68 | 
68 | CC12NC(Cc3ccccc31)c1ccc(O)cc12 (stereo not given) | 0.023 | 0.13 | ED50 (Mus musculus [2]): 0.43 mg/kg
69 | Cc1ccc2c(c1)C1(C)NC(C2)c2ccccc21 (stereo not given) | 0.034 | 0.38 | ED50 (Mus musculus [2]): 0.53 mg/kg
70 | CC12c3ccccc3CC(c3ccccc31)N2O (stereo not given) | 19 | 45.6 | 
71 | c1ccc2c(c1)CC1NC2c2ccccc21 (stereo not given) | 22.6 |  | 
72 | CCOC(=O)CC12NC(Cc3ccccc31)c1ccccc12 (stereo not given) | 0.55 |  | 

Row | Compound | Ki (Glutamate NMDA receptor) [µM] | Kb [1] [µM] | further results
73 | CC12NC(Cc3ccccc31)c1cc(O)ccc12 (stereo in doubt; (+)-106) [listing 1 of 2 here] | 0.023 |  | ED50 (Mus musculus [2]): 0.97 mg/kg
74 | CCOC(=O)C(O)[C@]12NC(Cc3ccccc31)c1ccccc12 (stereo not given in full) | 0.39 |  | 
75 | [O-][S+](CC12NC(Cc3ccccc31)c1ccccc12)c1ccccc1 (stereo not given) | > 160 |  | 
76 | CC12NC(Cc3ccc(Cl)cc31)c1ccccc12 (stereo in doubt; 64) [listing 1 of 2 here] |  | 0.067 | 
77 | CC12NC(Cc3ccccc31)c1cc(O)ccc12 (stereo in doubt; (+)-106) [listing 2 of 2 here] |  | 0.14 | 
78 | CC12NC(Cc3ccc(O)cc31)c1ccccc12 (stereo not given) | 0.018 |  | Kb [4]: 0.51 µM; Kb [5]: 0.24 µM
79 | O=C(O)C(O)[C@]12NC(Cc3ccccc31)c1ccccc12 (stereo not given in full) | > 1000 |  | 
80 | O[C@@H]1c2ccccc2C2NC1c1ccccc12 (stereo not given in full) | 110 | 9.6 | 
81 | COc1ccc2c(c1)C1(C)NC2Cc2ccccc21 (stereo in doubt; 83) [listing 2 of 2 here] |  | 0.23 | 
82 | CC12NC(Cc3ccccc31)c1ccc(Cl)cc12 (single isomer, unassigned; (+)) [listing 2 of 2 here] |  | 0.08 | 
83 | CC12NC(Cc3ccc(Cl)cc31)c1ccccc12 (stereo in doubt; 64) [listing 2 of 2 here] | 0.011 |  | 
84 | CCC12NC(Cc3ccccc31)Cc1ccccc12 | 0.12 | 0.29 | 
85 | CN1C2CCc3ccccc3C1c1ccccc12 (stereo not given) | 2.6 |  | 
86 | CC12NC(c3ccccc31)[C@@H](O)c1ccccc12 (stereo in doubt; (+)120) [listing 2 of 2 here] | 0.092 |  | ED50 (Mus musculus [2]): 0.35 mg/kg
87 | CC12NC(Cc3ccc(SC(F)(F)F)cc31)c1ccccc12 (stereo not given) | 17 |  | 
88 | CN1C2CCc3ccccc3C1(C)c1ccccc12 (stereo not given) | 8.8 |  | 
89 | FCCC12NC(Cc3ccccc31)c1ccccc12 (stereo not given) | 0.174 | 0.23 | 
90 | CC12NC(Cc3ccc(N=[N+]=[N-])cc31)c1ccccc12 (stereo not given) | 0.14 |  | 
91 | CN1C2Cc3ccccc3C1(O)c1ccccc1C2 | 290 |  | 
92 | CCC12c3ccccc3CC(Cc3ccccc31)N2C | 2.04 |  | 
93 | CC12NC(c3ccccc31)[C@@H](O)c1ccccc12 (single isomer, unassigned; (-)) | 0.302 |  | 
94 | OCCC12NC(Cc3ccccc31)c1ccccc12 (stereo not given) | 0.26 |  | 
